Results filed as inconclusive are left out.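 How the source made its calls, unless noted: active means viability increase at or above a cutoff of the median across tested compounds plus 3 SD (cut at about 8.5% in these data, passing the limit was not always enough); inconclusive means some gains above the cutoff, reason not given; inactive means the rest.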
What was measured:
[1] = S. cerevisiae growth inhibition in permissive medium (OD615), pilot counter-assay for S. cerevisiae lifespan shortening project, permissive growth control (AID 705;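 active means growth inhibition above 25% in both replicates, a cutoff set 3 SD above the mean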); conditions: OD615, 24 h, at 10 µM, active compounds read high
Summary of the method: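 System – S. cerevisiae with engineered DeaD lifespan system · Buffer or medium – SC raffinose/galactose permissive medium · Schedule – cells pre-grown 4 h, then 24 h compound exposure, 30 °C humidified · Technique – culture turbidity as optical density at 615 nm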

[2] = S. cerevisiae growth inhibition in restrictive medium, OD615, pilot screen, restrictive growth control, yeast lifespan reduction project (AID 706;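 active means growth inhibition above a set limit, 3 SD over mean compound inhibition, in both replicates, cut at about 43% in these data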;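 further: modified DeaD lifespan yeast strain shifted to restrictive glucose medium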); conditions: OD615, 48 h, at 10 µM, active compounds read high
Summary of the method: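 Material: engineered S. cerevisiae DeaD strain / Medium: glucose-based CSMM-D restrictive medium / Compound: single dose of 10 µM compound final, 0.25% DMSO / Timing: 4 h pre-incubation, 48 h exposure at 30 °C / Technique: OD615 absorbance reading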

[3] = doxorubicin toxicity protection in MRP-1 cells – H69AR cells, CellTiter-Glo, duplicate, MRP-1 activator project, pilot screen (AID 807); conditions: H69AR viability with doxorubicin, CellTiter-Glo luminescence; at 10 µM; active compounds read high;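 further: compound pretreatment 18-22 h then 72 h combined with doxorubicin; 0% = doxorubicin alone and 100% = vehicle without doxorubicin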
[4] = viability of HCT116 without oncogenic beta-catenin – human colon tumor cells, pilot screen (AID 823;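 active means cell viability at or below a set limit in both duplicate runs, the limit being the all-compound median minus 4 SD, cut at about 23% in these data, passing the limit was not always enough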;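 further: 0% = wells killed by 20 µM Hyamine and 100% = untreated DMSO cell wells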); conditions: HCT116 beta-catenin knockout viability, CellTiter-Glo, 60 h; at 10 µM; active compounds read low
[5] = viability of PTEN-null HCT116 cells – cell-based, HCT116 clonal line, CellTiter-Glo, pilot screen (AID 824;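 active means viability at or below 27.92% in each of two runs, the all-compound median minus 4 SD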;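 further: 0% = 20 µM Hyamine control and 100% = vehicle cell control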); conditions: HCT116 PTEN-deleted viability, 60 h, at 10 µM, active compounds read low
[6] = RAM pathway blockade in budding yeast – dse1pr::URA3 reporter, 5-FOA selection, pilot screen (AID 869;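 active means inhibition over a set limit, the all-compound mean plus 3 SD, in both replicate runs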;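 further: 0% = DMSO wells with no growth and 100% = 10 µM 1-NA-PP1 with full growth; RAM network block rescues cells from 5-FOA so hits raise OD615 growth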); conditions: S. cerevisiae dse1pr::URA3 5-FOA growth, OD615, 2 d; at 10 µM; active compounds read high; strain carries analog-sensitive mutant Cbk1 kinase
[7] = RAM signaling pathway blockade in yeast – S. cerevisiae, Pdr1DBD-CYC8 efflux-inhibited sensitized strain, primary screen (AID 1298;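 active means RAM network inhibition above 8.4% in each of two replicates, 3 SD over the compound average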;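 further: 0% = DMSO untreated cells without growth and 100% = 10 µM 1-NA-PP1 full growth; higher means more yeast growth rescued from 5-FOA killing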); conditions: S. cerevisiae cbk1-as DSE1-URA3 strain, 5-FOA growth OD615, 2 d; at 50 µM; active compounds read high

COc1ccc(NC(=O)CCCC2=NS(=O)(=O)c3ccccc3N2)cc1
inactive: growth inhibition [1] -8.46% | growth inhibition [2] -7.47% | viability increase [3] -3.01% | viability [4] 103% | viability [5] 99.3% | inhibition [6] 1.23% | RAM network inhibition [7] 3.11%

Cc1nn(C(=O)c2cccs2)c(N)c1-c1ccccc1
inactive: growth inhibition [1] 2.29% | growth inhibition [2] 5.9% | viability increase [3] 0.4% | viability [4] 84.4% | viability [5] 96% | inhibition [6] 0.035% | RAM network inhibition [7] 2.36%

CCc1cc2c(=O)n(N)c(CCC(=O)O)nc2s1
inactive: growth inhibition [1] -14.9% | growth inhibition [2] -3.94% | viability increase [3] -1.37% | viability [4] 100% | viability [5] 96.1% | inhibition [6] 0.425% | RAM network inhibition [7] 8.13%

O=C(CN1CCOc2ccccc21)NCc1ccc(F)cc1
inactive: growth inhibition [1] -29.5% | growth inhibition [2] 2.98% | viability increase [3] -5.89% | viability [4] 91.4% | viability [5] 85.8% | inhibition [6] 0.305% | RAM network inhibition [7] -0.84%

Cc1nc(C)c(C(=O)Nc2ccccc2)s1
inactive: growth inhibition [1] -0.755% | growth inhibition [2] -6.96% | viability increase [3] -0.17% | viability [4] 98.4% | viability [5] 88.3% | inhibition [6] 0.68% | RAM network inhibition [7] 3.02%

C=CCOc1cccc(C2c3c(oc4ccccc4c3=O)C(=O)N2c2ccccn2)c1 (configuration not stated)
inactive: growth inhibition [1] -8.5% | growth inhibition [2] -8.1% | viability increase [3] -4.17% | viability [4] 79.7% | viability [5] 81.6% | inhibition [6] 2.12% | RAM network inhibition [7] 9.18%

O=C(CN1CCOc2ccccc21)N1CCC(Cc2ccccc2)CC1
inactive: growth inhibition [1] -3.59% | growth inhibition [2] 21.2% | viability increase [3] -3.42% | viability [4] 88% | viability [5] 95.1% | inhibition [6] 1.46% | RAM network inhibition [7] 8.63%

CCOc1ccc(C(=O)CCNC(Cc2cnc[nH]2)C(=O)O)cc1 (configuration not stated)
inactive: growth inhibition [1] 5.56% | growth inhibition [2] 8.23% | viability increase [3] -2.31% | viability [4] 95.1% | viability [5] 92.7% | inhibition [6] 2.15% | RAM network inhibition [7] 4.96%

CCCOc1ccc(N2C(=O)CC(N3CCN(c4ccccc4OC)CC3)C2=O)cc1 (configuration not stated)
inactive: growth inhibition [1] 0.31% | growth inhibition [2] -41.2% | viability increase [3] 0.03% | viability [4] 97.6% | viability [5] 90.8% | inhibition [6] 2.04% | RAM network inhibition [7] 5.49%

Cc1ccccc1NC(=O)CN1C(=O)COc2ccc(Cl)cc21
inactive: growth inhibition [1] -14.1% | growth inhibition [2] -18% | viability increase [3] 1.63% | viability [4] 95% | viability [5] 87.9% | inhibition [6] 0.995% | RAM network inhibition [7] 4.92%

O=C(CCCC(=O)n1cnc2ccccc21)n1cnc2ccccc21
inactive: growth inhibition [1] -3.46% | growth inhibition [2] 4.09% | viability increase [3] -1.98% | viability [4] 96.2% | viability [5] 92.9% | inhibition [6] 1.08% | RAM network inhibition [7] 0.98%

O=C(O)C1C2C=CC(C2)C1C(=O)OCC1CCCO1 (configuration not stated)
inactive: growth inhibition [1] -6.31% | growth inhibition [2] 1.68% | viability increase [3] -1.53% | viability [4] 98.1% | viability [5] 94.8% | inhibition [6] 0.865% | RAM network inhibition [7] 1.34%

O=C(NCc1cn2ccsc2n1)c1cccs1
inactive: growth inhibition [1] -11.6% | growth inhibition [2] 2.67% | viability increase [3] -2.88% | viability [4] 95.1% | viability [5] 95.8% | inhibition [6] 1.04% | RAM network inhibition [7] 7.64%

CNc1ccc(OC(F)F)cc1C(=O)c1ccccc1
inactive: growth inhibition [1] 12.9% | growth inhibition [2] -4.32% | viability increase [3] -2.34% | viability [4] 89.8% | viability [5] 92.9% | inhibition [6] 0.685% | RAM network inhibition [7] 2.22%

CCOC(=O)CCCSc1nc2sc(C)c(C)c2c(=O)[nH]1
inactive: growth inhibition [1] -12.1% | growth inhibition [2] -15.5% | viability increase [3] -0.74% | viability [4] 102% | viability [5] 98.5% | inhibition [6] 3.01% | RAM network inhibition [7] 3.95%

CN(C)CCNC(=O)c1ccc(CS(=O)(=O)c2c(Cl)cccc2Cl)o1
inactive: growth inhibition [1] -2.3% | growth inhibition [2] -9.77% | viability increase [3] -1.24% | viability [4] 99.2% | viability [5] 97.6% | inhibition [6] 2.96% | RAM network inhibition [7] -1.13%

O=C(Cn1ncc2c1-c1ccccc1OC2)N(Cc1ccco1)C1CCCCC1
inactive: growth inhibition [1] 0.715% | growth inhibition [2] -5.62% | viability increase [3] -2.69% | viability [4] 78.5% | viability [5] 74.9% | inhibition [6] 2.08% | RAM network inhibition [7] 3.96%

CCN1CCc2c(sc(NC(=O)c3ccc(S(=O)(=O)N4CCOCC4)cc3)c2C(N)=O)C1
inactive: growth inhibition [1] -2.02% | growth inhibition [2] -1.51% | viability increase [3] -2.7% | viability [4] 86.8% | viability [5] 87.2% | inhibition [6] 1.45% | RAM network inhibition [7] 0.16%

NC(=O)c1ccc(N2CCCCC2)c(N2C(=O)CCC2=O)c1
inactive: growth inhibition [1] -4.77% | growth inhibition [2] -17.9% | viability increase [3] -0.03% | viability [4] 102% | viability [5] 94.6% | inhibition [6] 2.69% | RAM network inhibition [7] 2.67%

O=C(CCc1ccccc1)Nc1ccc(NC(=O)c2ccco2)cc1
inactive: growth inhibition [1] -5.04% | growth inhibition [2] 0.64% | viability increase [3] -1.63% | viability [4] 103% | viability [5] 93.7% | inhibition [6] 1.44% | RAM network inhibition [7] 2.56%

COC(=O)CN1C(=O)C(O)(CC(=O)c2ccc(Br)cc2)c2ccccc21 (configuration not stated)
inactive: growth inhibition [1] 5.54% | growth inhibition [2] 11.5% | viability increase [3] -2.96% | viability [4] 92.4% | viability [5] 96.6% | inhibition [6] 0.785% | RAM network inhibition [7] 3.19%

CN(C)S(=O)(=O)c1ccc(C(=O)Nc2ccc(OCC(=O)N3CCOCC3)cc2)cc1
inactive: growth inhibition [1] 0.98% | growth inhibition [2] -1.1% | viability increase [3] -1.5% | viability [4] 97.7% | viability [5] 97.9% | inhibition [6] 2.33% | RAM network inhibition [7] 0.86%

C1CCC(Nc2nnnn2C2CCCCC2)CC1
inactive: growth inhibition [1] -16.8% | growth inhibition [2] -16.1% | viability increase [3] -2.17% | viability [4] 90.4% | viability [5] 92.5% | inhibition [6] 1.41% | RAM network inhibition [7] 3.33%

O=C(NC1CCCCC1)N1CCCCCC1
inactive: growth inhibition [1] 1.12% | growth inhibition [2] -18% | viability increase [3] -0.52% | viability [4] 96.6% | viability [5] 97.5% | inhibition [6] 0.64% | RAM network inhibition [7] 3.56%

CCOc1ccc(NC(=O)CCS(=O)(=O)c2cccc3nsnc23)cc1
inactive: growth inhibition [1] -1.9% | growth inhibition [2] -3.6% | viability increase [3] -3.08% | viability [4] 101% | viability [5] 93.7% | inhibition [6] 1.31% | RAM network inhibition [7] 2.36%

CC1Cc2nc(SCC(=O)NCc3ccco3)n(-c3ccccc3)c(=O)c2S1 (configuration not stated)
inactive: growth inhibition [1] -6.6% | growth inhibition [2] -7.02% | viability increase [3] -4.56% | viability [4] 103% | viability [5] 99% | inhibition [6] 0.405% | RAM network inhibition [7] 6.31%

COCCCN(C(=O)Cn1ncc2c(=O)oc3ccc(C)cc3c21)C(C)c1ccncc1 (configuration not stated)
inactive: growth inhibition [1] -16% | growth inhibition [2] -27.4% | viability increase [3] -1.85% | viability [4] 103% | viability [5] 98.3% | inhibition [6] 1.15% | RAM network inhibition [7] 0.85%

CCCCCn1c(=O)[nH]c2cc(C(=O)O)ccc2c1=O
inactive: growth inhibition [1] -13.9% | growth inhibition [2] -12.1% | viability increase [3] -1.3% | viability [4] 102% | viability [5] 90.7% | inhibition [6] 1.91% | RAM network inhibition [7] 2.2%

CCC(=O)c1ccc(CCCCCC(=O)O)s1
inactive: growth inhibition [1] 4.35% | growth inhibition [2] -7.41% | viability increase [3] -0.1% | viability [4] 98.2% | viability [5] 98.7% | inhibition [6] 1.34% | RAM network inhibition [7] 3.2%

COc1cc(C2C(C(=O)OC(C)C)=C(C)Nc3ncnn32)cc(OC)c1OC (configuration not stated)
inactive: growth inhibition [1] -8.66% | growth inhibition [2] -10.4% | viability increase [3] -3.15% | viability [4] 100% | viability [5] 96.8% | inhibition [6] 1.19% | RAM network inhibition [7] 1.44%

CCN(CC)c1ccc(NC(=O)C2CC3CCC2C3)cc1 (configuration not stated)
inactive: growth inhibition [1] -9.15% | growth inhibition [2] -4.45% | viability increase [3] 1.44% | viability [4] 69.6% | viability [5] 80.6% | inhibition [6] 1.14% | RAM network inhibition [7] 6.6%

Cc1ccc(S(=O)(=O)N2CCCC(C(=O)N(Cc3cccs3)C3CC3)C2)cc1 (configuration not stated)
inactive: growth inhibition [1] -7.06% | growth inhibition [2] -14.9% | viability increase [3] -0.66% | viability [4] 61.3% | viability [5] 71.5% | inhibition [6] 0.39% | RAM network inhibition [7] 7.4%

CCOC(=O)c1c(C)n(C)c2ccc(OCC(O)CN3CCC(C)CC3)cc12 (configuration not stated)
inactive: growth inhibition [1] -1.52% | growth inhibition [2] 4.4% | viability increase [3] -5.47% | viability [4] 70.2% | viability [5] 75.8% | inhibition [6] 0.415% | RAM network inhibition [7] -0.57%

COc1ccccc1NC(=O)C1=C(C)NC(=O)NC1c1ccc(C)cc1 (configuration not stated)
inactive: growth inhibition [1] -6.15% | growth inhibition [2] -13.7% | viability increase [3] -1.68% | viability [4] 105% | viability [5] 95.6% | inhibition [6] 1.23% | RAM network inhibition [7] -1.08%

Cc1nc2sc(C(c3cccs3)N3CCN(C(=O)c4ccco4)CC3)c(O)n2n1 (configuration not stated)
inactive: growth inhibition [1] -1.15% | growth inhibition [2] -6.47% | viability increase [3] -3.62% | viability [4] 102% | viability [5] 100% | inhibition [6] 0.74% | RAM network inhibition [7] -1.05%

CC(Oc1ccccc1)C(=O)OCC(=O)NC(=O)NCc1ccco1 (configuration not stated)
inactive: growth inhibition [1] -5% | growth inhibition [2] -0.75% | viability increase [3] -1.78% | viability [4] 97.9% | viability [5] 97.2% | inhibition [6] 3.58% | RAM network inhibition [7] 2.68%

Source: PubChem BioAssay
